ChEMBL document CHEMBL4041513, “In silico identification, design and synthesis of novel piperazine-based antiviral agents targeting the hepatitis C virus helicase” (Eur J Med Chem, 2017)
One block for each compound: values may come before it. Activity calls are given as the source filed them. No cut-off for these calls is given here.

What was measured:
[1] = tested on: Hepatitis C virus; experiment: Antiviral activity against HCV genotype 1b infected in human HuH5.2 cells with persistent I389luc-ubi-neo/NS3-3'/5.1 replicon after 72 hrs by luciferase reporter gene assay; type: functional, cell-based, Hepacivirus hominis; conditions: Huh-5-2, 72 h
Method in brief: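 Huh 5-2 cells carrying the genotype 1b I389luc-ubi-neo/NS3-3'/5.1 replicon were seeded at 6 500 cells/well in Geneticin-free DMEM/10% FCS and left overnight. Compounds from DMSO stocks were added in a four-step 1-to-5 series for the first screen or an eight-step 1-to-2 series for dose-response curves, then 72 h at 37 °C. Luciferase luminescence after lysis, as % of untreated controls, gave EC50; mean of ≥2 experiments.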

[2] = Cytotoxicity against human HuH5.2 cells assessed as reduction in cell viability after 72 hrs by MTS assay; type: cell-based, Huh-5-2
Method in brief: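 Huh 5-2 cells carrying the genotype 1b I389luc-ubi-neo/NS3-3'/5.1 replicon were seeded at 6 500 cells/well in medium without Geneticin one day ahead. Compounds (DMSO stock) were added as 1:5 four-step or 1:2 eight-step dilutions for 72 h at 37 °C.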

[3] = Selectivity index, ratio of CC50 for human HuH5.2 cells to EC50 for HCV genotype 1b infected in human HuH5.2 cells with persistent I389luc-ubi-neo/NS3-3'/5.1 replicon
[4] = Inhibition of HCV NS3 helicase DNA unwinding activity using fluorescent DNA substrate by molecular beacon assay; set-up: species or system Hepacivirus hominis
Method in brief: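 Molecular beacon unwinding reaction: 25 mM MOPS pH 6.5, 1.25 mM MgCl2, 5% DMSO, 5 µg/ml BSA, 0.01% Tween20, 0.05 mM DTT, 5 nM fluorescent DNA substrate, 12.5 nM NS3h, 1 mM ATP. Duplicate two-fold dilutions spanned 1 mM to 0.78 µM. Data normalised to no-inhibitor and no-enzyme controls; IC50 from variable-slope Hill fit.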

[5] = Inhibition of DNA oligonucleotide binding to HCV NS3 helicase; set-up: species or system Hepacivirus hominis
Method in brief: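 Compounds run in duplicate two-fold series from 1 mM to 0.78 µM; normalised to no-inhibitor and no-enzyme controls; IC50 by variable Hill-slope dose-response fit.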

[6] = Inhibition of HCV NS3 helicase ATP hydrolysis activity in presence of poly(U) RNA; set-up: species or system Hepacivirus hominis
Method in brief: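 ATPase run with RNA: 25 mM MOPS pH 6.5, 1.25 mM MgCl2, 15 µM poly(U), 6 nM NS3h, 5 µg/mL BSA, 0.001% Tween 20. Duplicate two-fold compound series from 1 mM to 0.78 µM; normalised to no-inhibitor and no-enzyme controls; IC50 from variable Hill-slope fit. A separate poly(U) titration gave K_RNA, fit assuming unchanged Vmax.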

[7] = tested on: Hepacivirus hominis; experiment: Inhibition of HCV NS3 helicase ATP hydrolysis activity at 1 mM in absence of poly(U) RNA
[8] = Binding affinity to HCV genotype 2A JFH1 protease domain truncated NS3 helicase by fluorescence assay; set-up: species or system Hepatitis C virus JFH-1
Method in brief: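 Intrinsic tryptophan fluorescence titration (ex 280 nm, em 340 nm) of NS3h, the JFH1 genotype 2a NS3 helicase domain without protease, at 100 nM, with compound alone as reference. Intensities corrected for dilution and inner-filter effects, then globally fit to a quadratic binding equation for Kd.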

[9] = tested on: Hepacivirus hominis; experiment: Selectivity ratio of inhibition of DNA oligonucleotide binding to HCV NS3 helicase to inhibition of HCV NS3 helicase ATP hydrolysis activity

Structure (SMILES): CCOC(=O)c1ccc(S(=O)(=O)NCCCN2CCN(CCCNS(=O)(=O)c3ccc(C(=O)OCC)cc3)CC2)cc1
EC50 [1]: 56.2 µM
CC50 at 72 h [2]: > 160 µM
Ratio CC50/EC50 [3]: >2.8
IC50 [4]: > 1000 µM

Structure (SMILES): CC(C)(C)c1ccc(S(=O)(=O)NCCCN2CCN(CCCNS(=O)(=O)c3ccc(-c4ccccc4)cc3)CC2)cc1
EC50 [1]: 1.3 µM
EC90 [1]: 3.05 µM
CC50 at 72 h [2]: 4.78 µM
Ratio CC50/EC50 [3]: 3.7
IC50 [4]: 90 µM
IC50 [5]: 200 µM
IC50 [6]: 21 µM
inhibition [7]: inactive
Kd [8]: 0.57 µM
Selectivity ratio [9]: 10

Structure (SMILES): O=S(=O)(NCCCN1CCN(CCCNS(=O)(=O)c2ccc(Cl)cc2)CC1)c1ccc(Cl)cc1
EC50 [1]: 13 to 13.8 µM
CC50 at 72 h [2]: > 182 µM
Ratio CC50/EC50 [3]: >13.2 - 14
IC50 [4]: > 1000 µM
IC50 [5]: > 1000 µM
IC50 [6]: > 1000 µM

Structure (SMILES): O=C(CCNS(=O)(=O)c1ccc(Cl)cc1)N1CCN(CCCNS(=O)(=O)c2ccc(Cl)cc2)CC1
EC50 [1]: 9.32 µM
EC90 [1]: 25.9 µM
CC50 at 72 h [2]: 69.1 µM
Ratio CC50/EC50 [3]: 7.4
IC50 [4]: > 1000 µM

Structure (SMILES): O=C(CCNS(=O)(=O)c1ccc(-c2ccccc2)cc1)N1CCN(CCCNS(=O)(=O)c2ccc(-c3ccccc3)cc2)CC1
EC50 [1]: 3.03 µM
CC50 at 72 h [2]: 66.9 µM
Ratio CC50/EC50 [3]: 22.1
IC50 [4]: > 1000 µM

Structure (SMILES): CC(C)(C)c1ccc(S(=O)(=O)NCCCN2CCN(CCCNS(=O)(=O)c3ccc(C(C)(C)C)cc3)CC2)cc1
EC50 [1]: 8.7 µM
EC90 [1]: 42.9 µM
CC50 at 72 h [2]: 97.2 µM
Ratio CC50/EC50 [3]: 11.2
IC50 [4]: 310 µM
IC50 [5]: > 1000 µM
IC50 [6]: 590 µM

Structure (SMILES): CC(C)(C)c1ccc(S(=O)(=O)NCCCN2CCN(CCCNS(=O)(=O)c3ccc(Cl)cc3)CC2)cc1
EC50 [1]: 2.21 µM
EC90 [1]: 4.96 µM
CC50 at 72 h [2]: 8.77 µM
Ratio CC50/EC50 [3]: 4
IC50 [4]: 310 µM

Structure (SMILES): CC(C)(C)c1ccc(S(=O)(=O)NCCCN2CCN(CCNS(=O)(=O)c3ccc(C(C)(C)C)cc3)CC2)cc1
EC50 [1]: 1.7 µM
CC50 at 72 h [2]: 5.21 µM
Ratio CC50/EC50 [3]: 3.1
IC50 [4]: 170 µM

Structure (SMILES): O=S(=O)(NCCCN1CCN(CCCNS(=O)(=O)c2ccc3ccccc3c2)CC1)c1ccc2ccccc2c1
EC50 [1]: 4.9 µM
CC50 at 72 h [2]: 49.9 µM
Ratio CC50/EC50 [3]: 10
IC50 [4]: 460 µM

Structure (SMILES): O=S(=O)(NCCCN1CCN(CCCNS(=O)(=O)c2ccc(C(F)(F)F)cc2)CC1)c1ccc(C(F)(F)F)cc1
EC50 [1]: 6.5 µM
CC50 at 72 h [2]: > 162 µM
Ratio CC50/EC50 [3]: >25
IC50 [4]: > 1000 µM

Structure (SMILES): O=S(=O)(NCCN1CCN(CCNS(=O)(=O)c2ccc3ccccc3c2)CC1)c1ccc2ccccc2c1
EC50 [1]: 10.6 µM
CC50 at 72 h [2]: > 90.5 µM
Ratio CC50/EC50 [3]: >8.5
IC50 [4]: 690 µM

Structure (SMILES): O=S(=O)(NCCCN1CCN(CCCNS(=O)(=O)c2ccc(-c3ccccc3)cc2)CC1)c1ccc(-c2ccccc2)cc1
EC50 [1]: 1.2 µM
CC50 at 72 h [2]: 4.9 µM
Ratio CC50/EC50 [3]: 3.9
IC50 [4]: 630 µM

Structure (SMILES): O=S(=O)(NCCCN1CCN(CCCNS(=O)(=O)c2ccc(-c3ccccc3)cc2)CC1)c1ccccc1
EC50 [1]: 4 µM
CC50 at 72 h [2]: 14 µM
Ratio CC50/EC50 [3]: 3.5
IC50 [4]: > 1000 µM

IC50 [4]: > 1000 µM
IC50 [5]: > 1000 µM
IC50 [6]: > 1000 µM
Structure (SMILES): O=C(CCNS(=O)(=O)c1ccc(Cl)cc1)N1CCN(C(=O)CCNS(=O)(=O)c2ccc(Cl)cc2)CC1
CC50 at 72 h [2]: > 86.6 µM

Structure (SMILES): O=C(O)c1ccc(S(=O)(=O)NCCCN2CCN(CCCNS(=O)(=O)c3ccc(C(=O)O)cc3)CC2)cc1
EC50 [1]: > 176 µM
CC50 at 72 h [2]: > 176 µM
IC50 [4]: > 1000 µM

Structure (SMILES): O=S(=O)(NCCCCN1CCN(CCCCNS(=O)(=O)c2ccc(Cl)cc2)CC1)c1ccc(Cl)cc1
EC50 [1]: 66.7 µM
EC90 [1]: 164 µM
CC50 at 72 h [2]: > 173 µM
Ratio CC50/EC50 [3]: >2.5
IC50 [4]: 790 µM

Structure (SMILES): CC(C)(C)c1ccc(S(=O)(=O)NCCCN2CCN(C(=O)CCNS(=O)(=O)c3ccc(C(C)(C)C)cc3)CC2)cc1
EC50 [1]: 3.84 µM
CC50 at 72 h [2]: 20.8 µM
Ratio CC50/EC50 [3]: 5.4
IC50 [4]: > 1000 µM

Structure (SMILES): O=S(=O)(NCCCN1CCN(CCCNS(=O)(=O)c2cccc3cccnc23)CC1)c1cccc2cccnc12
EC50 [1]: 42.5 µM
EC90 [1]: > 172 µM
CC50 at 72 h [2]: > 172 µM
Ratio CC50/EC50 [3]: >4
IC50 [4]: > 1000 µM

Structure (SMILES): CC(C)(C)c1ccc(S(=O)(=O)NCCCN2CCN(CCCNS(=O)(=O)c3ccc(C(F)(F)F)cc3)CC2)cc1
EC50 [1]: 6.62 µM
EC90 [1]: 13.8 µM
CC50 at 72 h [2]: 28.7 µM
Ratio CC50/EC50 [3]: 4.3
IC50 [4]: > 1000 µM
